Measured values gathered from unrelated publications.
Target: Mitogen-activated protein kinase kinase kinase 5 (MAP3K5, Homo sapiens, UniProt Q99683)
One construct used (Q99683 1-1374): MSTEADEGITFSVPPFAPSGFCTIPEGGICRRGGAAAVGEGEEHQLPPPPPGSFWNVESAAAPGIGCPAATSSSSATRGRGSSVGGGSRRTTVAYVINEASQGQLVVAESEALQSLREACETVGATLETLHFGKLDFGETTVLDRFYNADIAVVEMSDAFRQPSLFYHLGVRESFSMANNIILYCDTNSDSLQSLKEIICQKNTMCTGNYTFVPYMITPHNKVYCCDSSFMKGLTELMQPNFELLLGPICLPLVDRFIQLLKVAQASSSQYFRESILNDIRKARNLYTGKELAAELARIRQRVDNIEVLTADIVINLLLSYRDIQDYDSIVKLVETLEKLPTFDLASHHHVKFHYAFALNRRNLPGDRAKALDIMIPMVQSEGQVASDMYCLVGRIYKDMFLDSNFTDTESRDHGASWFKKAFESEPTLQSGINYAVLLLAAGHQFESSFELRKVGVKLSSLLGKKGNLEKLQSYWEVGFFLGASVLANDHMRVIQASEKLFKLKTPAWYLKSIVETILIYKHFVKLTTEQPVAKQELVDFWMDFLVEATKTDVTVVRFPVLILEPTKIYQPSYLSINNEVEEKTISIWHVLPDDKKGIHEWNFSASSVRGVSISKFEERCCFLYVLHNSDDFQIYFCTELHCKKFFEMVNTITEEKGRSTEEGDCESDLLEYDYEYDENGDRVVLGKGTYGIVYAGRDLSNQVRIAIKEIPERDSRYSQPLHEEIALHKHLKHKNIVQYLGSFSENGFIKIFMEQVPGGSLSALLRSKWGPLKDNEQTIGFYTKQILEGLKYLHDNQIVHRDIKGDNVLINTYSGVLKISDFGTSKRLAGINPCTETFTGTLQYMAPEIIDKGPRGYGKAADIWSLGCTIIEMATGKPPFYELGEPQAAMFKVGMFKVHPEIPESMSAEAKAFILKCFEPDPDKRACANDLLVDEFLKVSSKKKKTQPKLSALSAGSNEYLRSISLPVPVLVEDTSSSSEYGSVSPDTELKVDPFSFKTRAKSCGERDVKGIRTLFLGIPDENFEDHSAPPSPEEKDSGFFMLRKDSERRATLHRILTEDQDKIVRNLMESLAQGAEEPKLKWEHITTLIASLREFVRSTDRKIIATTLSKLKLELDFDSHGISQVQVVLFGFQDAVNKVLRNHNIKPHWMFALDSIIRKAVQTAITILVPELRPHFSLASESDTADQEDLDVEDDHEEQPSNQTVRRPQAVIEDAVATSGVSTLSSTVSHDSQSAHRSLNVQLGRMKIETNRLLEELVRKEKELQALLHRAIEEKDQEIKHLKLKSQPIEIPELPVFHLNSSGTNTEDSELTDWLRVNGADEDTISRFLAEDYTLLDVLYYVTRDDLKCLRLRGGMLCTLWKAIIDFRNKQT

| Structure (SMILES) | test | conditions | measurement | result |
| --- | --- | --- | --- | --- |
| CCCCC(=O)Nc1ccc(-c2ccc3ncn(CCC)c(=O)c3c2)cn1 | binding, competition with immobilised ligand | 0.5 µM | remaining binding | 91% |
| CO[C@@H]1[C@H](N(C)C(=O)c2ccccc2)C[C@H]2O[C@]1(C)n1c3ccccc3c3c4c(c5c6ccccc6n2c5c31)C(=O)NC4 | enzyme activity, inhibitor | 1 µM | inhibition | 0% |
| Cc1cc(O)c(-c2ccc([C@@H](C)CN(C)C)cc2)c2c1[nH]c(=O)c1sccc12 | enzyme activity, inhibitor | 0.1 µM | inhibition | -7.51% |
| CN1CCN(C(=O)c2ccc(NC(=O)Nc3ccc(N(C)c4ccnc(Nc5ccc(CS(C)(=O)=O)cc5)n4)cc3)cc2)CC1 | binding | 1 µM | remaining binding | 100% |
| C#Cc1cc(-c2cc(Nc3nc(N[C@@H](C)c4ccc(F)cn4)ncc3Cl)n[nH]2)ccc1C=O | enzyme activity, inhibitor | 0.2 µM | inhibition | 4.04% |
| Cc1ccc(NC(=O)c2ccnc(C(F)(F)F)c2)cc1-c1cc(OCCO)nc(N2CCOCC2)c1 | binding | 1 µM | remaining binding | 92% |
| C=CC(=O)N1CCC[C@@H](n2nc(-c3ccc(Oc4ccccc4)cc3)c3c(N)ncnc32)C1 | enzyme activity, inhibitor | 1 µM | inhibition | 10% |
| COc1ccc2oc(-c3ccc4nc(N)oc4c3)c/c(=N\c3ccccc3NC(=O)CCN)c2c1 | binding | 1 µM | remaining binding | 100% |
